Laboratory results taken from ChEMBL document CHEMBL1137018 (Antimicrob Agents Chemother, 2007).

What was measured:
[1] = AUC (0 to 12 hrs) in human at 400 mg, po bid on day 1 and 200 mg, po bid on day 2 and 3 followed by 7 days of washout period then treated with ritonavir 100 mg, po for 10 days followed by 200 mg, po of drug coadministered with 100 mg, po ritonavir till day 30; type: ADME, organism-based; set-up: time < 12 hr, dose 400 mg, route oral; settings: plasma
How it was run: (§1)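 Healthy male volunteers. […] Plasma was sampled on days 3 and 30 at 0.5–12 h postdose. Samples were solid-phase extracted and assayed by LC/MS/MS (range 10 to 2,500 ng/ml). Cmax and Tmax were read directly from the data; AUC0-12 was noncompartmental.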

[2] = Cmax in human at 400 mg, po bid on day 1 and 200 mg, po bid on day 2 and 3 followed by 7 days of washout period then treated with ritonavir 400 mg, po for 10 days followed by 200 mg, po of drug coadministered with 400 mg, po ritonavir till day 30; type: ADME, organism-based; set-up: dose 400 mg, route oral; settings: in vivo; how it was run: as §1
[3] = Tmax in human at 400 mg, po bid on day 1 and 200 mg, po bid on day 2 and 3 followed by 7 days of washout period then treated with ritonavir 400 mg, po for 10 days followed by 200 mg, po of drug coadministered with 400 mg, po ritonavir till day 30; type: ADME, organism-based; settings: in vivo; how it was run: as §1
[4] = AUC (0 to 12 hrs) in human at 400 mg, po bid on day 1 and 200 mg, po bid on day 2 and 3 followed by 7 days of washout period then treated with ritonavir 400 mg, po for 10 days followed by 200 mg, po of drug coadministered with 400 mg, po ritonavir till day 30; type: ADME, organism-based; set-up: time < 12 hr, dose 400 mg, route oral; settings: plasma; how it was run: as §1
[5] = Tmax in human at 400 mg, po bid on day 1 and 200 mg, po bid on day 2 and 3 measured after 3 days; type: ADME, organism-based; settings: in vivo; how it was run: as §1
[6] = Cmax in human at 400 mg, po bid on day 1 and 200 mg, po bid on day 2 and 3 measured after 3 days; type: ADME, organism-based; set-up: dose 400 mg, route oral; settings: in vivo; how it was run: as §1
[7] = AUC (0 to 12 hrs) in human at 400 mg, po bid on day 1 and 200 mg, po bid on day 2 and 3 measured after 3 days; type: ADME, organism-based; set-up: dose 400 mg, time < 12 hr, route oral; settings: plasma; how it was run: as §1
[8] = Cmax in human at 400 mg, po bid on day 1 and 200 mg, po bid on day 2 and 3 followed by 7 days of washout period then treated with ritonavir 100 mg, po for 10 days followed by 200 mg, po of drug coadministered with 100 mg, po ritonavir till day 30; type: ADME, organism-based; set-up: dose 400 mg, route oral; settings: in vivo; how it was run: as §1
[9] = Tmax in human at 400 mg, po bid on day 1 and 200 mg, po bid on day 2 and 3 followed by 7 days of washout period then treated with ritonavir 100 mg, po for 10 days followed by 200 mg, po of drug coadministered with 100 mg, po ritonavir till day 30; type: ADME, organism-based; settings: in vivo; how it was run: as §1
[10] = system: Homo sapiens; experiment: Toxicity in human assessed as mortality at 400 mg, po bid on day 1 and 200 mg, po bid on day 2 and 3 followed by 7 days of washout period then treated with ritonavir 400 mg, po for 10 days followed by 200 mg, po of drug coadministered with ritonavir 400 mg, po till day 30; type: organism-based; settings: in vivo
How it was run: (§2)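 Healthy male subjects were followed for adverse events throughout dosing. Vital signs and 12-lead ECGs were recorded predose and 1, 3 and 8 h after the morning voriconazole dose on days 1, 3, 11, 15, 20, 21, 25 and 30. The baseline was the mean of triplicate day-1 predose ECGs. Safety data were summarized descriptively.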

[11] = system: Homo sapiens; experiment: Toxicity in human assessed as serious adverse events at 400 mg, po bid on day 1 and 200 mg, po bid on day 2 and 3 followed by 7 days of washout period then treated with ritonavir 400 mg, po for 10 days followed by 200 mg, po of drug coadministered with ritonavir 400 mg, po till day 30; type: organism-based; settings: in vivo; how it was run: as §2
[12] = system: Homo sapiens; experiment: Toxicity in human assessed as mortality at 400 mg, po bid on day 1 and 200 mg, po bid on day 2 and 3 measured after 3 days; type: organism-based; settings: in vivo, 72 h; how it was run: as §2
[13] = system: Homo sapiens; experiment: Toxicity in human assessed as serious adverse events at 400 mg, po bid on day 1 and 200 mg, po bid on day 2 and 3 measured after 3 days; type: organism-based; settings: in vivo, 72 h; how it was run: as §2
[14] = system: Homo sapiens; experiment: Toxicity in human assessed as mortality at 400 mg, po bid on day 1 and 200 mg, po bid on day 2 and 3 followed by 7 days of washout period then treated with ritonavir 100 mg, po for 10 days followed by 200 mg, po of drug coadministered with ritonavir 100 mg, po till day 30; type: organism-based; settings: in vivo; how it was run: as §2
[15] = system: Homo sapiens; experiment: Toxicity in human assessed as serious adverse events at 400 mg, po bid on day 1 and 200 mg, po bid on day 2 and 3 followed by 7 days of washout period then treated with ritonavir 100 mg, po for 10 days followed by 200 mg, po of drug coadministered with ritonavir 100 mg, po till day 30; type: organism-based; settings: in vivo; how it was run: as §2
[16] = system: Homo sapiens; experiment: Decrease in Cmax of ritonavir in human at 400 mg, po bid on day 1 and 200 mg, po bid on day 2 and 3 followed by 7 days of washout period then treated with ritonavir 100 mg, po for 10 days followed by 200 mg, po of drug coadministered with ritonavir 100 mg, po till day 30; type: ADME, organism-based; settings: in vivo
[17] = AUC (0 to 12 hrs) in human at 400 mg, po bid from day 11 to day 20 pretreated with voriconazole 400 mg, po bid on day 1 and 200 mg, po bid on day 2 and 3 followed by washout from day 4 to day 10; type: ADME, organism-based; set-up: dose 400 mg, time < 12 hr, route oral; settings: plasma
How it was run: (§3)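 Blood (7 ml) drawn on days 20 and 30 at 0.5–12 h postdose, centrifuged at 1,700 x g about 10 min at about 4°C, plasma stored at about –20°C. Validated LC/MS/MS assay; noncompartmental analysis, with Cmax and Tmax read directly from concentration-time data.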

[18] = Cmax in human at 400 mg, po bid from day 11 to day 20 pretreated with voriconazole 400 mg, po bid on day 1 and 200 mg, po bid on day 2 and 3 followed by washout from day 4 to day 10; type: ADME, organism-based; set-up: dose 400 mg, route oral; settings: in vivo; how it was run: as §3
[19] = Tmax in human at 400 mg, po bid from day 11 to day 20 pretreated with voriconazole 400 mg, po bid on day 1 and 200 mg, po bid on day 2 and 3 followed by washout from day 4 to day 10; type: ADME, organism-based; settings: in vivo; how it was run: as §3
[20] = AUC (0 to 12 hrs) in human at 400 mg, po bid from day 11 to day 20 pretreated with placebo from day 1 to day 3 followed by washout from day 4 to day 10; type: ADME, organism-based; set-up: dose 400 mg, time < 12 hr, route oral; settings: plasma; how it was run: as §3
[21] = Cmax in human at 400 mg, po bid from day 11 to day 20 pretreated with placebo from day 1 to day 3 followed by washout from day 4 to day 10; type: ADME, organism-based; set-up: dose 400 mg, route oral; settings: in vivo; how it was run: as §3
[22] = Tmax in human at 400 mg, po bid from day 11 to day 20 pretreated with placebo from day 1 to day 3 followed by washout from day 4 to day 10; type: ADME, organism-based; settings: in vivo; how it was run: as §3
[23] = AUC (0 to 12 hrs) in human at 100 mg, po bid from day 11 to day 20 pretreated with voriconazole 400 mg, po bid on day 1 and 200 mg, po bid on day 2 and 3 followed by washout from day 4 to day 10; type: ADME, organism-based; set-up: dose 100 mg, time < 12 hr, route oral; settings: plasma; how it was run: as §3
[24] = Cmax in human at 100 mg, po bid from day 11 to day 20 pretreated with voriconazole 400 mg, po bid on day 1 and 200 mg, po bid on day 2 and 3 followed by washout from day 4 to day 10; type: ADME, organism-based; set-up: dose 100 mg, route oral; settings: in vivo; how it was run: as §3
[25] = Tmax in human at 100 mg, po bid from day 11 to day 20 pretreated with voriconazole 400 mg, po bid on day 1 and 200 mg, po bid on day 2 and 3 followed by washout from day 4 to day 10; type: ADME, organism-based; settings: in vivo; how it was run: as §3
[26] = AUC (0 to 12 hrs) in human at 400 mg, po bid from day 11 to day 20 pretreated with voriconazole 400 mg, po bid on day 1 and 200 mg, po bid on day 2 and 3 followed by washout from day 4 to day 10 followed by 400 mg, po of drug coadministered with voriconazole 200 mg, po from day 21 to day 30; type: ADME, organism-based; set-up: time < 12 hr, dose 400 mg, route oral; settings: plasma; how it was run: as §3
[27] = Cmax in human at 400 mg, po bid from day 11 to day 20 pretreated with voriconazole 400 mg, po bid on day 1 and 200 mg, po bid on day 2 and 3 followed by washout from day 4 to day 10 followed by 400 mg, po of drug coadministered with voriconazole 200 mg, po from day 21 to day 30; type: ADME, organism-based; set-up: dose 400 mg, route oral; settings: in vivo; how it was run: as §3
[28] = Tmax in human at 400 mg, po bid from day 11 to day 20 pretreated with voriconazole 400 mg, po bid on day 1 and 200 mg, po bid on day 2 and 3 followed by washout from day 4 to day 10 followed by 400 mg, po of drug coadministered with voriconazole 200 mg, po from day 21 to day 30; type: ADME, organism-based; settings: in vivo; how it was run: as §3
[29] = AUC (0 to 12 hrs) in human at 100 mg, po bid from day 11 to day 20 pretreated with voriconazole 400 mg, po bid on day 1 and 200 mg, po bid on day 2 and 3 followed by washout from day 4 to day 10 followed by 100 mg, po of drug coadministered with voriconazole 200 mg, po from day 21 to day 30; type: ADME, organism-based; set-up: dose 100 mg, time < 12 hr, route oral; settings: plasma; how it was run: as §3
[30] = Cmax in human at 100 mg, po bid from day 11 to day 20 pretreated with voriconazole 400 mg, po bid on day 1 and 200 mg, po bid on day 2 and 3 followed by washout from day 4 to day 10 followed by 100 mg, po of drug coadministered with voriconazole 200 mg, po from day 21 to day 30; type: ADME, organism-based; set-up: dose 100 mg, route oral; settings: in vivo; how it was run: as §3
[31] = Tmax in human at 100 mg, po bid from day 11 to day 20 pretreated with voriconazole 400 mg, po bid on day 1 and 200 mg, po bid on day 2 and 3 followed by washout from day 4 to day 10 followed by 100 mg, po of drug coadministered with voriconazole 200 mg, po from day 21 to day 30; type: ADME, organism-based; settings: in vivo
[32] = AUC (0 to 12 hrs) in human at 400 mg, po bid from day 11 to day 20 pretreated with placebo from day 1 to day 3 followed by washout from day 4 to day 10 followed by 400 mg, po of drug coadministered with placebo from day 21 to day 30; type: ADME, organism-based; set-up: dose 400 mg, time < 12 hr, route oral; settings: plasma; how it was run: as §3
[33] = Cmax in human at 400 mg, po bid from day 11 to day 20 pretreated with placebo from day 1 to day 3 followed by washout from day 4 to day 10 followed by 400 mg, po of drug coadministered with placebo from day 21 to day 30; type: ADME, organism-based; set-up: dose 400 mg, route oral; settings: in vivo; how it was run: as §3
[34] = Tmax in human at 400 mg, po bid from day 11 to day 20 pretreated with placebo from day 1 to day 3 followed by washout from day 4 to day 10 followed by 400 mg, po of drug coadministered with placebo from day 21 to day 30; type: ADME, organism-based; settings: in vivo; how it was run: as §3

## C[C@@H](c1ncncc1F)[C@](O)(Cn1cncn1)c1ccc(F)cc1F [VORICONAZOLE]
[1]
  AUC at 12 h: 19500 ng·h/mL
[2]
  Cmax: 1220 ng/mL
[3]
  Tmax: 1 h
[4]
  AUC at 12 h: 4250 ng·h/mL
[5]
  Tmax: 1.5 h
[6]
  Cmax: 3360 ng/mL
[7]
  AUC at 12 h: 26500 ng·h/mL
[8]
  Cmax: 2810 ng/mL
[9]
  Tmax: 1.5 h
[10]
  Activity: Non-toxic
[11]
  Activity: Non-toxic
[12]
  Activity: Non-toxic
[13]
  Activity: Non-toxic
[14]
  Activity: Non-toxic
[15]
  Activity: Non-toxic
[16]
  Activity: Non-toxic

## CC(C)c1nc(CN(C)C(=O)N[C@H](C(=O)N[C@@H](Cc2ccccc2)C[C@H](O)[C@H](Cc2ccccc2)NC(=O)OCc2cncs2)C(C)C)cs1 [RITONAVIR]
[17]
  AUC at 12 h: 68000 ng·h/mL
[18]
  Cmax: 10700 ng/mL
[19]
  Tmax: 1.5 h
[20]
  AUC at 12 h: 65300 ng·h/mL
[21]
  Cmax: 10500 ng/mL
[22]
  Tmax: 1 h
[23]
  AUC at 12 h: 7810 ng·h/mL
[24]
  Cmax: 1410 ng/mL
[25]
  Tmax: 1 h
[26]
  AUC at 12 h: 65900 ng·h/mL
[27]
  Cmax: 10400 ng/mL
[28]
  Tmax: 1 h
[29]
  AUC at 12 h: 6430 ng·h/mL
[30]
  Cmax: 992 ng/mL
[31]
  Tmax: 3 h
[32]
  AUC at 12 h: 58400 ng·h/mL
[33]
  Cmax: 10200 ng/mL
[34]
  Tmax: 1 h
